Assay results as given in ChEMBL document CHEMBL4017530, “Mind the Metal: A Fragment Library-Derived Zinc Impurity Binds the E2 Ubiquitin-Conjugating Enzyme Ube2T and Induces Structural Rearrangements” (J Med Chem, 2017).
Substitutions are numbered along the chain they refer to. Active and inactive are the calls of the source. The rule behind the calls is not given here.

Columns and labels:
[1] = target: T1, Ubiquitin-conjugating enzyme E2 T (Homo sapiens, UniProt Q9NPD8, C86K/K91R/K95R); assay: Binding affinity to N-terminally 6xHis-Smt3 tagged human Ube2T C86K/K91R/K95R mutant expressed in Escherichia coli by ITC method
In short: (§1)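 Titrations at 25 °C with stirring at 750 rpm in 100 mM Tris pH 8.0, 100 mM NaCl, 0.5 mM TCEP. Protein at approximately 50 μM. Titrant-into-buffer control used to correct for heat of dilution. Each titration repeated at least twice.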

[2] = tested on: T2, Ubiquitin-conjugating enzyme E2 T (Homo sapiens), Q9NPD8 [C86K,K91R,K95R]; assay: Binding affinity to N-terminally 6xHis-Smt3 tagged human Ube2T C86K/K91R/K95R mutant expressed in Escherichia coli by DSF method
T2 sequence (whole entry): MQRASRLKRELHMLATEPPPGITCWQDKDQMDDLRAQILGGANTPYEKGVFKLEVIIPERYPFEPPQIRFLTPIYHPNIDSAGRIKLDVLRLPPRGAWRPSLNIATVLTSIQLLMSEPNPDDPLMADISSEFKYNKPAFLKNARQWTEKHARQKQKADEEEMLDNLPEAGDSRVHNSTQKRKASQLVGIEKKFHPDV
In short: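 Compound ranged from 5 μM to 5 mM. Samples heated from 25 to 95 °C at 1 °C/min with fluorescence read at each step. Melting temperature shift was the read-out.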

[3] = tested on: T2, Ubiquitin-conjugating enzyme E2 T (Homo sapiens), Q9NPD8 [C86K,K91R,K95R]; assay: (§2) Binding affinity to N-terminally 6xHis-Smt3 tagged FANCL RING fused human Ube2T C86K/K91R/K95R mutant expressed in Escherichia coli by ITC method; in short: as §1
[4] = target: T3, Ubiquitin-conjugating enzyme E2 T (Homo sapiens) (UniProt Q9NPD8); assay: Reversible binding affinity to human 15N-labelled C-terminal flexible tail lacking Ube2T (1 to 154 residues) at 100 to 500 uM measured after overnight dialysis by NMR spectrocopy
T3 sequence (whole entry): T2 sequence (whole entry) with K86C, R91K, R95K
In short: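 HSQC on 50 μM 15N-Ube2T ΔC with compound at 100, 300 and 500 μM. Compound was then removed by overnight dialysis in 50 mM potassium phosphate pH 6.8, 85 mM NaCl, 1 mM DTT. HSQC recorded again and compared with the apo peak positions.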

[5] = target: Ubiquitin-like modifier-activating enzyme 1 (Homo sapiens) (UniProt P22314); assay: Inhibition of recombinant human E1 charging with ubiquitin at 20 to 100 uM after 10 mins in presence of ATP by coomassie staining based SDS PAGE analysis
Ubiquitin-like modifier-activating enzyme 1 (Homo sapiens), sequence (P22314 whole entry, looked up): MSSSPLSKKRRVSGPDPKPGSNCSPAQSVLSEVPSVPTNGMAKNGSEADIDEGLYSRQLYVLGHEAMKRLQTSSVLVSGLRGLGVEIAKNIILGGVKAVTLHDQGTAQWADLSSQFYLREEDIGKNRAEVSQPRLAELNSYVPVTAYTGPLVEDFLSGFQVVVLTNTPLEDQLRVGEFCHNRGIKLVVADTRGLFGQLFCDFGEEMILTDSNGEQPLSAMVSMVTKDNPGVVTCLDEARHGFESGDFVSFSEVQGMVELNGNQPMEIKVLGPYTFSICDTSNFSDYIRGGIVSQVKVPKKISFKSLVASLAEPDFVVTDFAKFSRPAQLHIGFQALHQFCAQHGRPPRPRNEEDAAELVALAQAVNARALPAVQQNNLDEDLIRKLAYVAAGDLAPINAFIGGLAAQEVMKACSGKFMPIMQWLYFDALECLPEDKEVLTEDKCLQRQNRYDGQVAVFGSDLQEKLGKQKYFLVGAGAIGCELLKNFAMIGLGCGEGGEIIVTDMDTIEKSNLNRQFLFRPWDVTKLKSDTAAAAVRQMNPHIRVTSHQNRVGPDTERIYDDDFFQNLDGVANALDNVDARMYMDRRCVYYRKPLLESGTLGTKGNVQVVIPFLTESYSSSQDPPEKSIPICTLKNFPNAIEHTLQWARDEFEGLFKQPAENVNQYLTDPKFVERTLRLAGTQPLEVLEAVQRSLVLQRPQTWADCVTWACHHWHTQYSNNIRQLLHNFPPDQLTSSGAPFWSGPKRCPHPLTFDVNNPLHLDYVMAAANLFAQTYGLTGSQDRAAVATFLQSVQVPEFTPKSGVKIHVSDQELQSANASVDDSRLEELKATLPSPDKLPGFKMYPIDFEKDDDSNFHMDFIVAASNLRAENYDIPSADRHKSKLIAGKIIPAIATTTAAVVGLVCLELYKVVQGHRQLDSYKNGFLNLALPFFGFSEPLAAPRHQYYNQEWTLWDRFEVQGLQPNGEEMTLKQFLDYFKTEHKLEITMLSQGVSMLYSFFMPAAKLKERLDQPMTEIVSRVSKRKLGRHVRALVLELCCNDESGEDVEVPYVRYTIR

[6] = tested on: T2, Ubiquitin-conjugating enzyme E2 T (Homo sapiens), Q9NPD8 [C86K,K91R,K95R]; assay: Binding affinity to N-terminally 6xHis-Smt3 tagged human Ube2T C86K/K91R/K95R mutant expressed in Escherichia coli in presence of EDTA by ITC method
In short: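 ITC at 25 °C with stirring at 750 rpm, protein approx. 50 μM. Buffer was 100 mM Tris pH 8.0, 100 mM NaCl, 0.5 mM TCEP, plus 2 mM EDTA. Heat of dilution corrected by titrant-into-buffer control. Repeated at least twice.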

[7] = target: T1, Ubiquitin-conjugating enzyme E2 T; assay: as §2; in short: as §1
[8] = tested on: T2, Ubiquitin-conjugating enzyme E2 T (Homo sapiens), Q9NPD8 [C86K,K91R,K95R]; assay: Binding affinity to N-terminally 6xHis-Smt3 tagged Ub fused human Ube2T C86K/K91R/K95R mutant expressed in Escherichia coli at 1.5 mM by ITC method; in short: as §1
[9] = target: T3, Ubiquitin-conjugating enzyme E2 T (Homo sapiens); assay: Binding affinity to human 15N-labelled C-terminal flexible tail lacking Ube2T (1 to 154 residues) (unknown origin) at 500 uM by NMR spectrocopy
In short: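 [1H-15N]-HSQC spectra recorded on 50 μM 15N-Ube2T ΔC (residues 1-154) with compound added at 100, 300 and 500 μM. Read-out was weakening or loss of resonance peaks compared with the apo spectrum.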

[10] = tested on: T2, Ubiquitin-conjugating enzyme E2 T (Homo sapiens), Q9NPD8 [C86K,K91R,K95R]; assay: Binding affinity to biotin labeled Ube2T C86K/K91R/K95R mutant (unknown origin) assessed as association and dissociation response at 2 uM by biolayer interferometry analysis
In short: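 Bio-layer interferometry with compound at a lowest tested concentration of 2 μM. Association and dissociation responses were recorded.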

| Activity [2] | Activity [3] | SMILES | also measured |
| --- | --- | --- | --- |
| Dose-dependent effect |  | N=C(N)c1ccc(N2CCCC2)nc1 |  |
| inactive | inactive | CC1CCN(c2ccc(C(=N)N)cn2)C1 (stereo not drawn) |  |
| inactive | inactive | CC1CCCN1c1ccc(C(=N)N)cn1 (stereo not drawn) |  |

The remaining lines, values behind:

| SMILES | Activity [2] | Activity [3] | also measured |
| --- | --- | --- | --- |
| [Cl-].[Cl-].[Zn+2] [ZINC CHLORIDE] |  |  | Kd [1]: 15.7 µM |
| N=C(N)c1ccc(N2CCCCC2)nc1 | inactive | inactive |  |
| Cc1cc(C)n(-c2ccc(C(=N)N)cn2)n1 | Dose-dependent effect |  | Activity [4]: Active; inhibition [5]: inactive; Activity [6]: inactive; Kd [7]: 21.3 µM; Kd [1]: 17.7 µM; Activity [8]: inactive; Activity [9]: Active; Activity [10]: Active |
| N=C(N)c1ccc(-n2cccn2)nc1 | Dose-dependent effect |  |  |
